Values joined by “and” are separate entries in the source; they are usually repeats but may differ in a detail not shown here. Equal values may be shown once.
Tested on: Fibroblast
Experiment: Multiplex assay against human fibroblast
Assay type: toxicity, cell-based
Conditions: 10 µM, compound concentration 10 uM
How it was run: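 Cells were classed with CellPathfinder machine-learning gating, first as Hoechst high-intensity objects or normal cells, then (normal cells) as healthy, pyknosed or fragmented nuclei, and finally (pyknosed cells) as mitotic or apoptotic. Staining of live cells at seeding used Hoechst33342, BioTracker Green Microtubule Cytoskeleton Dye, MitoTracker Red and Annexin V Alexa Fluor 680, with imaging on a CQ1 microscope at 37°C and 5% CO2 after compound addition. Tubulin, mitochondrial-mass and membrane-permeability phenotypes are per cents of healthy-nucleus cells.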

CNCc1ccccc1-c1csc([C@@H](C)Nc2nc(C)nc3cc(OC)c(OC)cc23)c1 [BAY-293]
Population Apoptotic (%) (12 h, replicate 1): 45% and 52% | Population Fragmented Nuclei (%) (12 h, replicate 1): 29% and 38% | Population Healthy Nuclei (%) (12 h, replicate 1): 45% and 27% | Population Membrane Permeable-Phenotype (%) (12 h, replicate 1): 11% and 24% | Population Mitotic Cells (%) (12 h, replicate 1): 54% and 47% | Population Normal (%) (12 h, replicate 1): 58% and 87% | Population Pyknosed Nuclei (%) (12 h, replicate 1): 24% and 33% | Population Apoptotic (%) (12 h, replicate 2): 83% and 66% | Population Fragmented Nuclei (%) (12 h, replicate 2): 50% and 52% | Population Healthy Nuclei (%) (12 h, replicate 2): 17% and 31% | Population Hoechst High Intensity Objects (%) (12 h, replicate 2): 34% and 42% | Population Membrane Permeable-Phenotype (%) (12 h, replicate 2): 20% and 8% | Population Mitotic Cells (%) (12 h, replicate 2): 16% and 33% | Population Normal (%) (12 h, replicate 2): 65% and 57% | Population Pyknosed Nuclei (%) (12 h, replicate 2): 32% and 16% | Population Tubulin-Different-Phenotype (%) (12 h, replicate 2): 50% and 30% | Population Apoptotic (%) (24 h, replicate 1): 89% and 38% | Population Fragmented Nuclei (%) (24 h, replicate 1): 36% and 23% | Population Hoechst High Intensity Objects (%) (24 h, replicate 1): 16% and 40% | Population Membrane Permeable-Phenotype (%) (24 h, replicate 1): 11% and 4% | Population Normal (%) (24 h, replicate 1): 83% and 59% | Population Pyknosed Nuclei (%) (24 h, replicate 1): 56% and 28% | Population Tubulin-Different-Phenotype (%) (24 h, replicate 1): 22% and 14% | Population Apoptotic (%) (24 h, replicate 2): 66% and 90% | Population Fragmented Nuclei (%) (24 h, replicate 2): 52% and 60% | Population Hoechst High Intensity Objects (%) (24 h, replicate 2): 44% | Population Normal (%) (24 h, replicate 2): 55% | Population Pyknosed Nuclei (%) (24 h, replicate 2): 10% and 27% | Population Tubulin-Different-Phenotype (%) (24 h, replicate 2): 38% and 20%
